The text below walks through data of ChEMBL document CHEMBL1133719, “Synthesis and preliminary biological evaluations of CC-1065 analogues: effects of different linkers and terminal amides on biological activity” (J Med Chem, 2000).

Assay [1] in a line: Minimal drug concentration necessary to inhibit incorporation of [3H]thymidine in U937 Leukemia cells. The assay is classed as functional, cell-based, Homo sapiens.
Assay [2] can be described thus: Hematological effects in female CDF1 mice RBCs at the dose of 50ug/Kg, in red blood cells. Type of assay: functional, Mus musculus, Erythrocyte. An outline of the steps:
(§1)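 Non-tumour-bearing female CDF1 mice, 10 per group. Drug was dissolved in DMSO, diluted in 30% DMSO/0.5% glucose, and given as a single ip dose on day 1. Blood was sampled on day 27 for WBC, platelet, RBC and MCHC measurements. Values are medians of 10 mice, with saline or vehicle controls.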

Assay [3] has as its system Mus musculus. Kind of assay: Anti tumor activity was tested in mice and percent increase of life span at a dose of 70 ug/kg. Type of assay: functional. An outline of the steps:
(§2)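 Male BDF1 mice, 4-6 weeks old, 6 per group, were given 10⁵ L1210 cells ip on day 0. Drug in DMF was diluted in 30% DMSO/0.5% glucose and given ip on days 1, 5 and 9. %ILS = (T/C − 1) × 100 on median survival of dying animals only; 30-day survivors noted separately. Group weight change was taken from day 0 to the lowest-weight day.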

Assay [4] relates to L1210. Kind of assay: Antitumor activity was tested in BDF1 male mice bearing L1210 Leukemia, at the dose of 42 ug/kg; survivors for 30 days was reported. The assay is classed as functional, Mus musculus. A digest of the protocol: as §2
Assay [5] has as its system L1210. The experiment in a line: Antitumor activity was tested in Mice (bearing L1210 leukemia) and body weight change between days 0 and days 12 (when the animal weight was the lowest) was estimated at a dose of 42 ug/kg. Type of assay: functional, Mus musculus. A digest of the protocol: as §2
The nature of assay [6]: Hematological effects in female CDF1 mice platelet cells at the dose of 50ug/Kg, in platelets. The assay is classed as functional, Mus musculus. A digest of the protocol: as §1
The subject of assay [7] is L1210. Kind of assay: Antitumor activity in mice bearing L1210 Leukemia at the dose of 30 ug/kg; survivors for 30 days was reported. Type of assay: functional, Mus musculus.
For assay [8], the system named is Mus musculus. Kind of assay: Hematological effects in female CDF1 mice at the dose of 50ug/Kg, in white blood cells. The assay is classed as functional. A digest of the protocol: as §1
The test system of assay [9] is L1210. The experiment in a line: Antitumor activity was tested in BDF1 male mice bearing L1210 Leukemia, at the dose of 25 ug/kg; survivors for 30 days was reported. The assay is classed as functional, Mus musculus. A digest of the protocol:
as §2

Assay [10] is described as follows: Compound was administered to non-tumor bearing female CDF1 mice to estimate Mean corpuscular hemoglobin concentration (MCHC). Type of assay: functional, Mus musculus. An outline of the steps:
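Non-tumor-bearing female CDF1 mice, 10 per group, received one ip dose on day 1 (DMSO stock diluted in 30% DMSO/0.5% glucose). Blood was sampled on day 27 for hematology, including MCHC; values are medians of 10 mice.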

Assay [11] deals with Mus musculus. The experiment in a line: Antitumor activity was tested in mice and percent increase of life span at a dose of 25 ug/kg was reported. Type of assay: functional.
Assay [12] deals with L1210. The experiment in a line: Antitumor activity was tested in mice (bearing L1210 leukemia) and body weight change between days 0 and days 12 (when the animal weight was the lowest) was estimated at a dose of 25 ug/kg. The assay is classed as functional, Mus musculus. An outline of the steps: as §2
Assay [13] deals with L1210. Kind of assay: Antitumor activity was tested in Mice (bearing L1210 leukemia) and body weight change between days 0 and days 12 (when the animal weight was the lowest) was estimated at a dose of 70 ug/kg. Type of assay: functional, Mus musculus. An outline of the steps:
as §2

Assay [14] concerns Mus musculus. The experiment in a line: Anti tumor activity was tested in mice and percent increase of life span at a dose of 42 ug/kg. The assay is classed as functional. An outline of the steps: as §2
Assay [15] relates to L1210. Kind of assay: Antitumor activity was tested in BDF1 male mice bearing L1210 Leukemia, at the dose of 70 ug/kg; activity expressed as 30-day survivors. Type of assay: functional, Mus musculus. An outline of the steps:
as §2

The species entered for assay [16] is Mus musculus. The experiment in a line: Antitumor activity in mice bearing L1210 leukemia at a dose of 30 ug / kg. The assay is classed as functional. An outline of the steps: (§3)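 Female CDF1 mice, 10 per group, got 100 L1210 cells ip on day 0. Drug in DMSO was diluted with 30% DMSO in 0.5% glucose and dosed ip on days 1, 5 and 9. Long-term (60-day) survivors are given as percent of the group.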

For assay [17], the species on record is Mus musculus. Kind of assay: Hematological effects in female CDF1 mice, in red blood cells. Type of assay: functional. A digest of the protocol: (§4)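 Non-tumor-bearing female CDF1 mice, 10 per group. Drugs were dissolved in DMSO, diluted in 30% DMSO/0.5% glucose, and given as a single ip dose on day 1 (doses per kg). Blood was sampled on day 27 for WBC, platelet, RBC and MCHC counts. Values are medians of 10 mice.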

The species named for assay [18] is Mus musculus. The experiment in a line: Hematological effects in female CDF1 mice, in platelets. Type of assay: functional. An outline of the steps:
as §4

The species named for assay [19] is Mus musculus. The experiment in a line: Mean corpuscular hemoglobin concentration (MCHC). Type of assay: functional. A digest of the protocol:
as §1

The species named for assay [20] is Mus musculus. Kind of assay: (§5) Hematological effects in female CDF1 mice at the dose of 30 mg, in white blood cells. The assay is classed as functional. A digest of the protocol:
as §4

Assay [21] is filed under the species Mus musculus. Kind of assay: Hematological effects in female CDF1 mice at the dose of 30 mg, in platelet cells. The assay is classed as functional. An outline of the steps: as §1
The species entered for assay [22] is Mus musculus. The experiment in a line: Hematological effects in female CDF1 mice at the dose of 30mg, in red blood cells. The assay is classed as functional. A digest of the protocol:
as §1

For assay [23], the species on record is Mus musculus. Described as §5. Type of assay: functional. A digest of the protocol:
as §1
This is another data set of the same source.

For assay [24], the species on record is Mus musculus. The experiment in a line: (§6) Hematological effects in female CDF1 mice at the dose of […], in red blood cells.
The species named for assay [25] is Mus musculus. Kind of assay: animal or person.
The species named for assay [26] is Mus musculus. Kind of assay: Mean body weight change between days 1 and 10. The assay is classed as functional. An outline of the steps:
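Female BDF1 mice (4-6 weeks old, 8 per group) were inoculated ip with 10⁶ B16BL6 melanoma cells on day 0. Drugs in dimethylacetamide were diluted in DMA:Cremophor:water (1:5:44) and given ip at 0.1 mL on days 1, 5 and 9 (doses per kg). Read-outs were %ILS = (T/C − 1) × 100 on median survival of dying animals only, mean body weight change from day 1 to day 10 (g/mouse), and 90-day survivors.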

Assay [27] is filed under the species Mus musculus. The experiment in a line: Antitumor activity in mice bearing B16BL6 melanoma at a dose of 5(ug/mL); survivors for 90 days was reported. Type of assay: functional. An outline of the steps: (§7)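 B16BL6 cells were cultured as monolayers, and 10⁶ cells were injected ip on day 0 into female BDF1 mice (4-6 weeks, 8 per group). Drug in dimethylacetamide was diluted in DMA/Cremophor/water (1:5:44) and 0.1 mL given ip on days 1, 5 and 9. %ILS came from median survival of dying animals; 90-day survivors were counted; mean weight change covered days 1-10.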

The species named for assay [28] is Mus musculus. Kind of assay: Antitumor activity in mice bearing B16BL6 melanoma at a dose of 10(ug/mL); survivors for 90 days was reported. The assay is classed as functional. An outline of the steps:
as §7

For assay [29], the species on record is Mus musculus. The experiment in a line: Hematological effects in female CDF1 mice at the dose of […], in platelets. The assay is classed as functional. An outline of the steps: as §4
Assay [30] relates to Mus musculus. Kind of assay: Antitumor activity in female CDF1 mice bearing L1210 Leukemia at the dose of 30 ug/kg and survivors (60-day) was expressed. Type of assay: functional. A digest of the protocol: as §3
The species entered for assay [31] is Mus musculus. Described as §6. Type of assay: functional. An outline of the steps: as §4

SMILES strings stand for the structures.

With `CC(=O)Nc1ccc2oc(C(=O)Nc3ccc4[nH]c(C(=O)N5CC(CCl)c6c5cc(O)c5ccccc65)cc4c3)cc2c1` (configuration not stated), the half-inhibitory concentration (IC50) in assay [1] stood at 0.4 nM.

Consider `CC(=O)Nc1ccc2oc(C(=O)Nc3ccc4[nH]c(C(=O)N5CC6CC67C5=CC(=O)c5ccccc57)cc4c3)cc2c1` (configuration not stated), for which, in [2], the RBC is reported as 7.81 10e6 ul-1. Moreover, in [3], the increase in lifespan (ILS) at 0.07 mg/kg is 93%. Moreover, the No. of survivors worked out at 1 in [4], 60 in [7], 0 in [9] and 0 in assay [15]. The Weight change in assay [5] is 18%; in assay [12], 23%; in assay [13] it was -15%. The Platelet in [6] was 1.01 10e6 ul-1. The WBC in assay [8] is listed as 13.95 10e3 ul-1. For the same compound, in assay [10], the MCHC was 35.5 g/dL. This compound also registered an ILS at 0.025 mg/kg in assay [11] of 53%. Further, in assay [1], the half-inhibitory concentration (IC50) came out at 0.2 nM. The compound further showed an increase in lifespan (ILS) at 0.042 mg/kg in assay [14] of 80%.

`CC(=O)Nc1ccc2[nH]c(C(=O)N3CC(CCl)c4c3cc(O)c3ccccc43)cc2c1` (configuration not stated) came in with an IC50 in [1] of 3 nM.

In turn, `CCCC(=O)Nc1ccc2oc(C(=O)Nc3ccc4[nH]c(C(=O)N5CC(CCl)c6c5cc(O)c5ccccc65)cc4c3)cc2c1` (configuration not stated) gave a Survivors in [16] of 20%. The compound further gave a 50% inhibitory concentration (IC50) in assay [1] of 0.008 nM.

In [1], `CC(=O)Nc1ccc2[nH]c(/C=C/C(=O)N3CC(CCl)c4c3cc(O)c3ccccc43)cc2c1` (configuration not stated) registered a concentration for half-maximal inhibition (IC50) of 0.9 nM.

Take `C[S+](C)[O-].OC[C@H]1O[C@H](O)[C@H](O)[C@@H](O)[C@@H]1O`: the RBC in assay [17] is reported as 8.5 10e6 ul-1. In assay [18], the Platelet is reported as 1.16 10e6 ul-1. In [19], this compound returned an MCHC of 34.45 g/dL. In assay [20], the WBC is recorded as 12.85 10e3 ul-1.

In the case of `CS(=O)(=O)OCCCCOS(C)(=O)=O` [BUSULFAN], the Platelet in assay [21] is reported as 0.71 10e6 ul-1. For the same compound, the RBC in assay [22] is reported as 8.45 10e6 ul-1. In assay [20], the WBC is given as 7 10e3 ul-1.

For `O=P1(N(CCCl)CCCl)NCCCO1` (configuration not stated) [CYCLOPHOSPHAMIDE ANHYDROUS], the WBC in assay [23] was 11.22 10e3 ul-1. For the same compound, in [24], the RBC is 7.67 10e6 ul-1. The compound further came in with an ILS at 0.125 mg/kg in assay [25] of 173%.

`COc1cccc2c1C(=O)c1c(O)c3c(c(O)c1C2=O)C[C@@](O)(C(=O)CO)C[C@@H]3O[C@H]1C[C@H](N)[C@H](O)[C@H](C)O1` [DOXORUBICIN] registered a Weight in [26] of 0.5 g. Besides, the No. of survivors stood at 0 in [27] and 2 in assay [28].

Consider `O=c1[nH]cc(F)c(=O)[nH]1` [FLUOROURACIL], for which, in assay [21], the Platelet is on record as 1.24 10e6 ul-1. The same compound came in with an MCHC in assay [19] of 35.4 g/dL. The RBC in assay [22] was 8.82 10e6 ul-1. Also, in [20], the WBC is reported as 12.4 10e3 ul-1.

Take `CC(=O)O[C@H]1C(=O)[C@@]2(C)[C@H]([C@H](OC(=O)c3ccccc3)[C@]3(O)C[C@H](OC(=O)[C@H](O)[C@@H](NC(=O)c4ccccc4)c4ccccc4)C(C)=C1C3(C)C)[C@]1(OC(C)=O)CO[C@@H]1C[C@@H]2O` [PACLITAXEL]: in assay [29], the Platelet was 1.04 10e6 ul-1. Further, the Survivors in assay [30] came out at 0%. The compound further yielded an MCHC in assay [19] of 36.5 g/dL. The WBC in assay [23] was 13.4 10e3 ul-1. Also, the RBC in assay [31] was 8.33 10e6 ul-1.
